From ChEMBL document CHEMBL1143659, “Discovery of a rhodanine class of compounds as inhibitors of Plasmodium falciparum enoyl-acyl carrier protein reductase” (J Med Chem, 2007)
pIC50, pKi: −log10 of the molar value. In brackets after ≈: the same amount, converted by molar mass. Activity calls are given as the source filed them. The calls are words filed in the database; no cut-off is given here.

Tests used:
[1] = molecular target: T1, Enoyl-acyl-carrier protein reductase (Plasmodium falciparum, UniProt Q965D5); test: (§1) Inhibition of Plasmodium falciparum recombinant enoyl ACP reductase expressed in BL21 (DE3) cells; assay type: biochemical
T1 sequence (Q965D5 whole entry): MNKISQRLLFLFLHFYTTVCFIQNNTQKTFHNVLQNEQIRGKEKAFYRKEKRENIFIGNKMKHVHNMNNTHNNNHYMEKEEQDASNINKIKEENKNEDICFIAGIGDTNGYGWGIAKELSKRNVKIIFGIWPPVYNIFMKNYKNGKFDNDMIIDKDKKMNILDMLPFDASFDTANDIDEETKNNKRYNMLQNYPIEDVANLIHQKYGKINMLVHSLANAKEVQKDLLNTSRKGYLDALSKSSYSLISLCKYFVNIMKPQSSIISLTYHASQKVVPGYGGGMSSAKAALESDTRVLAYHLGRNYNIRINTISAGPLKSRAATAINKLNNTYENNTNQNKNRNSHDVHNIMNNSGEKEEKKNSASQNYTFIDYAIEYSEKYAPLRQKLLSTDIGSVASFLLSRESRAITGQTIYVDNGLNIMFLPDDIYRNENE
Method in brief: (§2)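 His-tagged enzyme from E. coli, Ni-NTA purified. Assay at 25 °C in 150 mM Tris-NaCl pH 7.5, 200 µM crotonoyl-CoA, 100 µM NADH, 200 nM enzyme, 1% DMSO; NADH oxidation followed as A340 decrease. Percent inhibition from residual activity across serial inhibitor dilutions; IC50 by nonlinear regression vs log concentration; mean of three sets.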

[2] = molecular target: T1, Enoyl-acyl-carrier protein reductase; test: Inhibition of Plasmodium falciparum recombinant enoyl ACP reductase expressed in BL21 (DE3) cells with respect to NADH; assay type: cell-based
Method in brief: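 Ki via Dixon plot (x-intercept). NADH fixed at 50 and 100 µM, crotonoyl-CoA 200 µM, 200 nM enzyme; inhibitor varied from 1 nM up to its IC50. A340 NADH-consumption assay at 25 °C, pH 7.5; mean of three sets.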

[3] = molecular target: T1, Enoyl-acyl-carrier protein reductase; test: Inhibition of Plasmodium falciparum recombinant enoyl ACP reductase expressed in BL21 (DE3) cells with respect to crotonyl CoA; assay type: cell-based
Method in brief: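 Ki via Dixon plot (x-intercept). Crotonoyl-CoA fixed at 100 and 200 µM, NADH 100 µM; inhibitor varied from 1 nM up to its IC50. Spectrophotometric NADH oxidation at 340 nm, 25 °C, Tris-NaCl pH 7.5; mean of three sets.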

[4] = molecular target: T2, Enoyl-acyl-carrier protein reductase (Plasmodium falciparum) (UniProt Q965D5); test: as §1; assay type: biochemical; method in brief: as §2
T2 sequence (whole entry): T1 sequence (Q965D5 whole entry)

[5] = test system: Plasmodium falciparum; test: Growth inhibition of chloroquine-sensitive Plasmodium falciparum FCK2 in human erythrocytes after 96 hrs; assay type: functional, organism-based; conditions: FCK2, 96 h
Method in brief: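 Synchronized early-trophozoite cultures (1-2% parasitemia, 2% hematocrit) in RPMI 1640 with 10% human serum, 0.225% bicarbonate, gentamycin; inhibitor in Me2SO (final ≤0.05%), added up to fourth day. Parasitemia scored by Giemsa-stained microscopy at 48 and 96 h against solvent control. IC50 by nonlinear regression of relative percent parasitemia vs log concentration; three independent experiments.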

Row | pIC50 [1] | Structure (SMILES) | further results
1 | 4.70 | O=C(O)c1cccc(-c2ccc(/C=C3\SC(=S)N(c4cccc(C(F)(F)F)c4)C3=O)o2)c1 | 
2 | 4.00 | O=C(O)CCCCCN1C(=O)/C(=C/c2c[nH]c3ccccc23)SC1=S | 
3 | < 4.30 | COc1ccc(N2C(=O)/C(=C/c3c4ccccc4cc4ccccc34)SC2=S)cc1 | 
4 | 5.77 | O=C1NC(=S)S/C1=C\c1ccc(-c2cccc(Cl)c2)o1 | pKi [2]: 5.98; pKi [3]: 6.06
5 | 4.55 | Cc1ccc(-c2ccc(/C=C3\SC(=S)NC3=O)o2)cc1Cl | 
6 | < 4.00 | CCc1ccc(/C=C2\SC(=S)N(CCCCCC(=O)OC)C2=O)cc1 | 
7 | 5.00 | COc1ccc(/C=C2\SC(=S)N(c3ccc(O)cc3)C2=O)cc1 | pKi [2]: 5.04; pKi [3]: 5.06
8 | 4.22 | COc1ccc(Cl)cc1NC(=O)c1cc(-c2ccc(Cl)s2)nc2ccccc12 | 
9 | < 4.00 | O=C1/C(=C/c2ccc(-c3cccc(Cl)c3)o2)SC(=S)N1c1cccc(Cl)c1 | 
10 | < 4.00 | O=C1/C(=C/c2cccc(O)c2)SC(=S)N1c1ccccc1 | 
11 | < 4.00 | COc1ccc(N2C(=O)/C(=C/c3ccc(C(C)C)cc3)SC2=S)cc1 | 
12 | 4.22 | O=C(NCCN1CCCc2ccccc21)c1cc(-c2ccc(Cl)s2)nc2ccccc12 | 
13 | 4.12 | O=C(Nc1cc(Cl)ccc1O)c1cc(-c2ccc(Cl)cc2)on1 | 
14 | 6.06 | COc1ccc(N2C(=O)/C(=C/c3ccc(OC)c4ccccc34)SC2=S)cc1 | 
15 | < 4.00 | CC(C)c1ccc(/C=C2\SC(=S)N(CCCCCC(=O)O)C2=O)cc1 | 
16 | 4.30 | O=C(NC1CCCc2ccccc21)c1cc(Sc2cccc(Cl)c2)nc2ccccc12 (stereo not drawn) | 
17 | 4.26 | COc1ccc(-c2cc(C(=O)Nc3cc(Cl)ccc3O)no2)cc1 | 
18 | 4.28 | Clc1ccc(CNc2nc(SCc3ccc(Cl)cc3)nc3ccccc23)cc1 | 
19 | < 4.00 | Cc1cc(/C=C2\SC(=S)N(CCCCCC(=O)O)C2=O)ccc1OCc1ccccc1 | 
20 | 5.82 | COc1ccc(N2C(=O)/C(=C/c3ccc(C=O)cc3)SC2=S)cc1 | pKi [2]: 4.84; pKi [3]: 4.88
21 | < 4.00 | COc1ccc(N2C(=O)/C(=C/c3ccccc3)SC2=S)cc1 | 
22 | 6.06 | CN(C)c1ccc(/C=C2\SC(=S)N(c3ccc(O)cc3)C2=O)cc1 | 
23 | 4.46 | O=C1NC(=S)S/C1=C\c1ccc(-c2ccccc2Cl)o1 | 
24 | 4.15 | O=C1c2c(Cl)c(Cl)c(Cl)c(Cl)c2C(=O)N1c1ccc2[nH]c(/C=C/c3ccc(Cl)cc3)nc2c1 | 
25 | < 4.00 | CCN1C(=O)/C(=C/c2cc(Cl)c(O)c(Cl)c2)SC1=S | 
26 | < 4.00 | CCN1C(=O)/C(=C/c2ccc(N(CC)CC)cc2O)SC1=S | 

Row | pIC50 [1] | Structure (SMILES) | further results
27 | 6.06 | O=C1NC(=S)S/C1=C\c1ccc(-c2cccc(Cl)c2Cl)o1 | pKi [2]: 6.25; pKi [3]: 6.32
28 | < 4.00 | O=C1/C(=C/c2ccco2)SC(=S)N1c1cccc(F)c1 | 
29 | 5.19 | COc1cc(/C=C2\SC(=S)N(CCCCCC(=O)O)C2=O)ccc1OCc1ccc(Cl)cc1 | pKi [2]: 5.27; pKi [3]: 5.29
30 | < 4.00 | COC(=O)CCCCCN1C(=O)/C(=C/c2ccc(Cl)cc2)SC1=S | 
31 | 7.46 | O=C1/C(=C/c2ccc(O)c(O)c2)SC(=S)N1c1ccccc1 | pIC50 [5]: 6.12; MIC [5]: 2.5 µM (≈ 0.824 µg/mL); pKi [2]: 7.49; pKi [3]: 8.38
32 |  | COC(=O)CCCCCN1C(=O)/C(=C/c2cc(OC)c(OC)c(OC)c2)SC1=S | Activity [4]: inactive
33 | < 4.00 | O=C1/C(=C/c2cccc(O)c2)SC(=S)N1c1ccc(F)cc1 | 
34 | 6.01 | O=C1NC(=S)S/C1=C\c1ccc(-c2ccc(Cl)c(Cl)c2)o1 | pKi [2]: 6.20; pKi [3]: 6.29
35 | 4.30 | CC(C)(C)c1ccc(CS[n+]2cc3ccccc3c(=O)n2Nc2ccc(Cl)nn2)cc1 | 
36 | < 4.00 | CCCCCOc1ccc(/C=C2\SC(=S)N(CCCCCC(=O)O)C2=O)cc1OC | 
37 | 4.35 | CCCOc1ccc(/C=C2\SC(=S)N(CCCCCC(=O)O)C2=O)cc1OC | 
38 | < 4.00 | COc1ccc(N2C(=O)/C(=C/c3ccc(N(C)C)cc3)SC2=S)cc1 | 
39 | 5.15 | CCCCCCOc1ccc(/C=C2\SC(=S)N(CCCCCC(=O)O)C2=O)cc1OC | pKi [2]: 5.14; pKi [3]: 5.18
40 | < 4.00 | COc1ccc(/C=C2\SC(=S)N(c3ccc(OC)cc3)C2=O)cc1 | 
41 | 5.21 | O=C1NC(=S)S/C1=C\c1ccc(-c2cc(Cl)cc(Cl)c2)o1 | pKi [2]: 5.26; pKi [3]: 5.39
42 | 6.06 | COc1cc(/C=C2\SC(=S)N(c3ccc(O)cc3)C2=O)ccc1O | 
43 | 4.30 | O=C(O)CCCN1C(=O)/C(=C/c2cn(-c3ccccc3)nc2-c2ccc(Cl)cc2)SC1=S | 
44 |  | CCOc1ccc(N2C(=O)/C(=C/c3cccc4ccccc34)SC2=S)cc1 | Activity [4]: inactive
45 | < 4.00 | CCN(CC)c1ccc(N2C(=O)/C(=C/c3ccc(OC)cc3)SC2=S)cc1 | 
46 | < 4.00 | COC(=O)CCCCCN1C(=O)/C(=C/c2cccc(O)c2)SC1=S | 
47 | 5.22 | O=C1NC(=S)S/C1=C\c1ccc(-c2cc(Cl)ccc2Cl)o1 | pKi [2]: 5.60; pKi [3]: 5.70
48 | 4.05 | CCc1nnc(NS(=O)(=O)c2ccc(N3C(=O)c4c(Cl)c(Cl)c(Cl)c(Cl)c4C3=O)cc2)s1 | 
49 | 4.60 | O=C1/C(=C/c2ccc(Cl)cc2Cl)SC(=S)N1c1ccc(O)cc1 | 
50 |  | CCCCOc1ccc(/C=C2\SC(=S)N(CCCCCC(=O)OC)C2=O)cc1 | Activity [4]: inactive
51 | < 4.00 | CN(C)CCOC(=O)CCN1C(=O)/C(=C/c2ccc(Cl)cc2Cl)SC1=S | 

Row | Structure (SMILES) | pIC50 [1] | further results
52 | Cc1ccc(-c2ccc(/C=C3\SC(=S)N(C)C3=O)o2)cc1Cl | 6.06 | 
53 | CN(C)CCOC(=O)CCCCCN1C(=O)/C(=C/c2ccccc2)SC1=S | < 4.00 | 
54 | CN1C(=O)/C(=C/c2ccc(-c3ccc(Cl)c(Cl)c3)o2)SC1=S | < 4.00 | 
55 | CN1C(=O)/C(=C/c2ccc(-c3cc(Cl)cc(Cl)c3)o2)SC1=S | 6.06 | 
56 | O=C1/C(=C/c2ccc(-c3ccc(Cl)cc3)o2)SC(=S)N1c1cccc(Cl)c1 | < 4.00 | 
57 | CN1C(=O)/C(=C/c2ccc(-c3ccc(Cl)cc3Cl)o2)SC1=S | 6.06 | Activity [4]: inactive
58 | Oc1cc(Cl)ccc1Oc1ccc(Cl)cc1Cl [TRICLOSAN] | 7.18 | pKi [3]: 6.18
59 | CN1C(=O)/C(=C/c2ccc(-c3cccc(Cl)c3)o2)SC1=S | 4.52 | 
